Reference: ChEMBL document CHEMBL4725436, “Gibberellin JRA-003: A Selective Inhibitor of Nuclear Translocation of IKKα” (ACS Med Chem Lett, 2020)
Calls of active or inactive are those of the source. No cut-off for these calls is given here.

How the values were obtained:
[1] = Selectivity index, ratio of IC50 for human Hs578Bst cells to EC50 for human HCC1599 cells measured after 24 hrs by CellTiter-Glo luminescent assay; type: toxicity; conditions: Hs578Bst cells (IC50) versus HCC1599 cells (EC50)
Outline: (§1)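 High-throughput viability screen of test agents across a panel of 22 cancerous and noncancerous human cell lines. Viability was read by CellTiter-Glo luminescence.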

[2] = Selectivity index, ratio of IC50 for human Hs888lu cells to EC50 for human HS578T cells measured after 24 hrs by CellTiter-Glo luminescent assay; outline: as §1
[3] = Cytotoxicity against human Hs578Bst cells assessed as reduction in cell viability measured after 24 hrs by CellTiter-Glo luminescent assay; type: cell-based; outline: as §1
SUD4 = experiment: Cytotoxicity against human SU-DHL-4 cells assessed as reduction in cell viability measured after 24 hrs by CellTiter-Glo luminescent assay; type: functional, cell-based; conditions: SU-DHL-4, 24 h; outline: as §1
PSN1 = experiment: Cytotoxicity against human PSN1 cells assessed as reduction in cell viability measured after 24 hrs by CellTiter-Glo luminescent assay; type: functional, cell-based; conditions: PSN1, 24 h; outline: as §1
[4] = molecular target: T1, Inhibitor of nuclear factor kappa-B kinase subunit beta (Homo sapiens) (UniProt O14920); experiment: Inhibition of IKKbeta in human HeLa cells assessed as reduction in IL-1 beta-stimulated IKK beta nuclear translocation at 10 uM pretreated with compound for 4 hrs followed by stimulation with IL-1 beta for 1 hr by immunohistochemical staining/confocal microscopy; type: cell-based
T1 sequence (whole entry): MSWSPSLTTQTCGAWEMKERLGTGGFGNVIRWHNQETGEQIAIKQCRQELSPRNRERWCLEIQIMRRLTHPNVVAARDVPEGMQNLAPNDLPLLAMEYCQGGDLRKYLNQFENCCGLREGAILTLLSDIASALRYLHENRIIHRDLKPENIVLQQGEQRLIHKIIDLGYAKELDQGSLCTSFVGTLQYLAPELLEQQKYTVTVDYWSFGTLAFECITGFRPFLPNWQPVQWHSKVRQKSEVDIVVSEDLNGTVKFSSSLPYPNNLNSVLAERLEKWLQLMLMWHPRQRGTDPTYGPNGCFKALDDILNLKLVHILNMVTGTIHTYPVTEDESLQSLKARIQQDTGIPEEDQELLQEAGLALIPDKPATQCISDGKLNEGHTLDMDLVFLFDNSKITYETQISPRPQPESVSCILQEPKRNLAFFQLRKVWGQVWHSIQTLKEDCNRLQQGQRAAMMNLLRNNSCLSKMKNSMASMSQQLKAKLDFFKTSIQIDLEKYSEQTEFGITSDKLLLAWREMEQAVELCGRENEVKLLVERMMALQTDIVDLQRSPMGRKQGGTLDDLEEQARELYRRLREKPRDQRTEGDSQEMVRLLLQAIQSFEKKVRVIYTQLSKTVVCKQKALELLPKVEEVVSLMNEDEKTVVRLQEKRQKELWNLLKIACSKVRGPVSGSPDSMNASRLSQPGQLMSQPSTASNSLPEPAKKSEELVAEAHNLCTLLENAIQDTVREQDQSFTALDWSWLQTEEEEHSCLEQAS
Outline: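 HeLa cells were pretreated with DMSO or test agent for 4 h, then stimulated with IL-1β (or vehicle) for 1 h. NF-κB pathway members were immunostained with AF488-tagged antibodies, nuclei were counterstained with DAPI, and compartmental localization was imaged by confocal microscopy.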

Hs-578T = experiment: Cytotoxicity against human Hs-578T cells assessed as reduction in cell viability measured after 24 hrs by CellTiter-Glo luminescent assay; type: functional, cell-based; outline: as §1
[5] = Selectivity index, ratio of IC50 for human Hs578Bst cells to EC50 for human SU-DHL-4 cells measured after 24 hrs by CellTiter-Glo luminescent assay; type: toxicity; conditions: Hs578Bst cells (IC50) versus SU-DHL-4 cells (EC50); outline: as §1
[6] = molecular target: T2, Inhibitor of nuclear factor kappa-B kinase subunit alpha (Homo sapiens) (UniProt O15111); experiment: Inhibition of IKK alpha nuclear translocation in human HEK-293T cells assessed as reduction in IKK alpha level in nucleus at 15 uM pretreated with compound for 1 hr followed by stimulation with IL-1 beta for 3 hrs by western blot analysis; type: subcellular
T2 sequence (whole entry): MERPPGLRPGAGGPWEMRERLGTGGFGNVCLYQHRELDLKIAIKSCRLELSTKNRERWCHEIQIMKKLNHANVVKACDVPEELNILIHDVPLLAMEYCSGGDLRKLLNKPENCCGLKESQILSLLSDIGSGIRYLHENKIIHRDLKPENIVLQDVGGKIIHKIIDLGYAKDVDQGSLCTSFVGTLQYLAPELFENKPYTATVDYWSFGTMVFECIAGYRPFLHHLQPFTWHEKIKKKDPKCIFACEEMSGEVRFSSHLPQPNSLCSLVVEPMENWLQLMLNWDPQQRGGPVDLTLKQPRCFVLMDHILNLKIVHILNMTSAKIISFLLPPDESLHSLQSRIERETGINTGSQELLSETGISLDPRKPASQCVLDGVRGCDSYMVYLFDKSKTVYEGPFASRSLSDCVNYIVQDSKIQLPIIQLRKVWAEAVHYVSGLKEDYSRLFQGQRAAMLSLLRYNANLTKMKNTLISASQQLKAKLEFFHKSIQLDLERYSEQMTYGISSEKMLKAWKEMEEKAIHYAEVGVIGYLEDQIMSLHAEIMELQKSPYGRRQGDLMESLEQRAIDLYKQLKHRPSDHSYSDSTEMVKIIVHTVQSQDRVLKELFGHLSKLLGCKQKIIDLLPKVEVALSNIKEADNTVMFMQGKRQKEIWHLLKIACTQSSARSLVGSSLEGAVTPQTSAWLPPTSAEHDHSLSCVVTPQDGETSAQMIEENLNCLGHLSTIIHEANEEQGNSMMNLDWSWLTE
Outline: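 HEK 293T cells were pretreated with vehicle or test agent, then stimulated with IL-1β (or vehicle). Cells were lysed and nuclei separated, and the cytosolic and nuclear fractions were each probed for IKKα and IKKβ by Western blotting.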

[7] = molecular target: T2, Inhibitor of nuclear factor kappa-B kinase subunit alpha (Homo sapiens); experiment: Inhibition of JRA-031 binding to IKKalpha in TNF-alpha-stimulated human HEK293T cells at 1 uM pretreated with compound for 1 hr followed by labeling with JRA-031 for 1 hr followed by stimulation with TNF-alpha for 1 hr by pull down based mass spectrometry; type: cell-based; conditions: HEK-293T
[8] = Selectivity index, ratio of IC50 for human Hs895SK cells to EC50 for human HCC1599 cells measured after 24 hrs by CellTiter-Glo luminescent assay; type: toxicity; conditions: Hs895SK cells (IC50) versus HCC1599 cells (EC50); outline: as §1
HEK-293T = experiment: Inhibition of IKKalpha/IKKbeta in human HEK293T cells transfected with firefly luciferase gene assessed as inhibition of NF-kappaB signalling at 10 uM by luciferase reporter gene assay; type: cell-based
[9] = Selectivity index, ratio of IC50 for human Hs888lu cells to EC50 for human HCC1599 cells measured after 24 hrs by CellTiter-Glo luminescent assay; outline: as §1
[10] = Cytotoxicity against human Hs895SK cells assessed as reduction in cell viability measured after 24 hrs by CellTiter-Glo luminescent assay; type: cell-based; conditions: Hs 895.Sk; outline: as §1

With `C=C1C[C@]23C[C@@]1(O)CC[C@H]2[C@@]12C=CC(=O)[C@@](C)(C(=O)O1)[C@H]2[C@@H]3C(=O)OC` the selectivity ratio at 24 h [1] was 500, the Ratio IC50/EC50 [2] was over 500 and the IC50 [3] was over 10 µM. The EC50 (SUD4) was under 0.04 µM, the IC50 (PSN1) was over 10 µM and the inhibition [4] was “Active”. The EC50 (Hs-578T) was under 0.04 µM, the selectivity ratio at 24 h [5] was 500 and the inhibition [6] was “Active”. The inhibition [7] was “Active”, the selectivity ratio at 24 h [8] was 500 and the inhibition (HEK-293T) was 100%. For the same molecule, the “Ratio IC50/EC50” value [9] was 500 and the IC50 [10] was over 10 µM.
